# Test results published in paper PMC3266058 (Journal of Medicinal Chemistry, 2011).
# Like-named read-outs stand apart in the source and are kept apart here.
# Legend:
# [1] = tested on: colon 26 murine tumor cell line; settings: read-out: cytotoxicity IC50, colon 26; ref 9a; cited from earlier work
# A549 cells [2] = experiment: Antiproliferative MTT assay, A549; format: cell-based; settings: Homo sapiens, A549, 72 h, read-out: IC50 A549
# Jurkat cells = experiment: Antiproliferative MTT assay, Jurkat; format: cell-based; settings: Homo sapiens, 72 h, read-out: IC50 Jurkat
# Summary of the method: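 Cells (8 × 10^3 per well in complete medium) settled 18 h at 37 °C, 5% CO2, then medium replaced with fresh medium holding test compound at a range of concentrations (10 mM DMSO stocks; final DMSO ≤0.25%) for 72 h at 37 °C. Viability read by MTT.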
# MCF-7 cells = experiment: Antiproliferative MTT assay, MCF-7; format: cell-based; settings: Homo sapiens, MCF7, 72 h, read-out: IC50 MCF-7
# HL-60 cells = experiment: Antiproliferative MTT assay, HL-60; format: cell-based; settings: Homo sapiens, HL-60, 72 h, read-out: IC50 HL-60
# HeLa cells [3] = experiment: Antiproliferative MTT assay, HeLa; format: cell-based; settings: Homo sapiens, 72 h, read-out: IC50 HeLa
# HeLa cells [4] = experiment: Mitochondrial ROS production; format: cell-based, human; settings: HE and H2-DCFDA, 24 or 48 h, vs control cells
# Summary of the method: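 HeLa cells were cultured in DMEM with 10% FBS and antibiotics and exposed to test compound for 24 or 48 h, with final DMSO ≤0.25%. Cells were then stained with hydroethidine or H2-DCFDA, and ROS were measured by flow cytometry. Data are mean ± SEM of three independent experiments.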
# Bax = experiment: Western blot, Bax in HeLa cells; format: cell-based, human
# Summary of the method: (§1)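 HeLa cells were treated with test compound (DMSO ≤0.25%) for the indicated times, then washed twice in ice-cold PBS. They were lysed on ice for 30 min and spun at 15000g, 4 °C, 10 min; protein was measured by BCA. 20 μg was run on 7.5–15% SDS-PAGE and transferred to PVDF. Membranes were blocked overnight at 4 °C, then probed 2 h at room temperature with primary antibodies (total caspase-3, cleaved caspase-9, cyclin B, Bcl-2, Bax, XIAP). Peroxidase secondary was applied for 60 min, with ECL detection and β-actin reprobe as the loading control.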
# XIAP = experiment: Western blot, XIAP in HeLa cells; format: cell-based, human; settings: 24 or 48 h
# Summary of the method: as §1
# cyclin B1 = experiment: Western blot, cyclin B1 in HeLa cells; format: cell-based, human; settings: 24 and 48 h
# Summary of the method: as §1
# [5] = Body weight of treated xenograft mice; format: in vivo, BALB/c-nu nude mice; settings: 100 mg/kg intraperitoneally, 3 doses; whole treatment period
# Summary of the method: (§2)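 Female BALB/c-nu nude mice, 4 weeks old (15−18 g), kept pathogen-free. HT-29 cells at 1 × 10^7 cells/mL in serum-free RPMI 1640 were injected (0.2 mL) subcutaneously in the back. At ~300 mm3, 18 mice were randomised to vehicle or treatment groups (six per group). Test compound was given in DMSO i.p. at 0.01 mL/g (100 mg/kg) on days 0, 2 and 4. Tumour size (caliper, V = LW²/2) and body weight were recorded at each time point. Results are mean ± SEM; two-sided Student's t test.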
# caspase-9 = experiment: Western blot, caspase-9 in HeLa cells; format: cell-based, human; settings: 24 or 48 h
# Summary of the method: as §1
# caspase-3 = experiment: Western blot, caspase-3 in HeLa cells; format: cell-based, human; settings: 24 or 48 h
# Summary of the method: as §1
# HeLa cells [6] = experiment: Mitochondrial membrane potential; format: cell-based, human; settings: JC-1, 24 or 48 h
# Summary of the method: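 HeLa cells in DMEM with 10% FBS were incubated 24 or 48 h with test compound (final DMSO ≤0.25%), then stained with the cationic dye JC-1 and analysed by flow cytometry. Polarized mitochondria give red aggregate emission (590 nm); depolarized ones give monomer emission (530 nm). Data are mean ± SEM of three independent experiments.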
# HeLa cells [7] = experiment: Annexin-V/PI apoptosis assay; format: cell-based, human; settings: 24 or 48 h, vs control
# Summary of the method: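 HeLa cells grown in DMEM with 10% FBS, penicillin G and streptomycin, then exposed to test compound (10 mM DMSO stocks; final DMSO ≤0.25%). Phosphatidylserine exposure was read by flow cytometry after annexin-V-FITC labelling per kit instructions, with simultaneous PI staining. Excitation was 488 nm, with emission filters at 525 nm (FITC) and 585 nm (PI).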
# HeLa cells [8] = experiment: Flow cytometric cell cycle analysis; format: cell-based, human; settings: 24 h
# Summary of the method: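 Exponentially growing HeLa cells (5 × 10^5), grown in DMEM with 10% FBS and penicillin/streptomycin, were exposed to 15–250 nM test compound for 24 h, with DMSO ≤0.25%. Cells were fixed in ice-cold 70% ethanol, treated with lysis buffer containing RNase A and 0.1% Triton X-100, and stained with propidium iodide. DNA content was measured by flow cytometry. Results are mean ± SEM of three independent experiments.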
# Bcl-2 = experiment: Western blot, Bcl-2 in HeLa cells; format: cell-based, human; settings: after 48 h
# Summary of the method: as §1
# bovine brain tubulin = bovine brain tubulin (Bos taurus, UniProt P81947+Q6B856); experiment: Inhibition of tubulin polymerization; format: biochemical; settings: tubulin assembly assay
# bovine brain tubulin, sequence (P81947 whole entry): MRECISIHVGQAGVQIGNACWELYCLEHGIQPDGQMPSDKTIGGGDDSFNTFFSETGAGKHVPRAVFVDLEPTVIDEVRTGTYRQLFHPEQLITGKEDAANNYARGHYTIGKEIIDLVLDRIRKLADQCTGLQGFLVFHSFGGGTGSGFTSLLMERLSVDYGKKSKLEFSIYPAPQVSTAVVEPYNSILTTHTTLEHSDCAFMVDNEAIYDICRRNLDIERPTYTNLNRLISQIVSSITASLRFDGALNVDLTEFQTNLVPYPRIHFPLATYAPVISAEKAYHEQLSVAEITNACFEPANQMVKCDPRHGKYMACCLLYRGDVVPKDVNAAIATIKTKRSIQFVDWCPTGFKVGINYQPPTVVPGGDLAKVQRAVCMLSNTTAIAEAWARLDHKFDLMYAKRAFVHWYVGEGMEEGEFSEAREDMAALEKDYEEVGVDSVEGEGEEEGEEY
# bovine brain tubulin, sequence (Q6B856 whole entry): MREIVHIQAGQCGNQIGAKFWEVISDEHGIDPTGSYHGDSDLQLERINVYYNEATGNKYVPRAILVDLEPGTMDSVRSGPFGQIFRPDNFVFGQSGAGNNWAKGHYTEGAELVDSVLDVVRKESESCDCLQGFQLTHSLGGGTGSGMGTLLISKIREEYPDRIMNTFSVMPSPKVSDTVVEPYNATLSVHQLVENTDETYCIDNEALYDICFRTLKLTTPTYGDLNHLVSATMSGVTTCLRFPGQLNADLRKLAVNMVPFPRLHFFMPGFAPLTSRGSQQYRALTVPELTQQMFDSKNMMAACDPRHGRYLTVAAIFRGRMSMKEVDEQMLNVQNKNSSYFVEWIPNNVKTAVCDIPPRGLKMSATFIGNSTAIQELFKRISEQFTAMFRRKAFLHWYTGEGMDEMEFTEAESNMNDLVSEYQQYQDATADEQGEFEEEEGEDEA
# [9] = tested on: six human cancer cell lines (HeLa, A549, HL-60, Jurkat, MCF-7, HT-29); experiment: Antiproliferative activity over the panel of six human cancer cell lines; format: cell-based; settings: all cell lines
# HT-29 xenograft = experiment: In vivo antitumor activity, HT-29 xenograft; parameters: species or system BALB/c-nu nude mice; settings: 100 mg/kg intraperitoneally, days 0, 2 and 4; end of observation period (day 24)
# Summary of the method: as §2
# LoVo cells = settings: read-out: IC50 LoVo; parental line; ref 13c; cited from earlier work
# LoVo^Doxo cells = settings: ref 13c, cited from earlier work
# A549-T12 cells = settings: ref 13c, cited from earlier work
# A549 cells [10] = settings: read-out: IC50 A549 (Table 3); parental line; ref 13c; cited from earlier work
# CEM cells = settings: read-out: IC50 CEM; parental line; ref 13c; cited from earlier work
# CEM^Vbl100 cells = settings: ref 13c, cited from earlier work
# [11] = ratio of IC50 in resistant and nonresistant cell lines
smiles,measurement,setting,value
"COc1ccc(-c2nnnn2-c2cc(OC)c(OC)c(OC)c2)cc1N [1-(3,4,5-trimethoxyphenyl)-5-(4-methoxy,3-aminophenyl)-1H-tetrazole]",IC50,[1],7.2 nM
CCOc1ccc(-c2ncnn2-c2cc(OC)c(OC)c(OC)c2)cc1 [3a],IC50,A549 cells [2],100 ± 20 nM
same,IC50,Jurkat cells,5 ± 0.2 nM
same,IC50,MCF-7 cells,50 ± 9 nM
same,IC50,HL-60 cells,20 ± 3 nM
same,IC50,HeLa cells [3],15 ± 4 nM
"CCOc1ccc(-c2nnnn2-c2cc(OC)c(OC)c(OC)c2)cc1 [4l, 1-(3,4,5-Trimethoxyphenyl)-5-(4-ethoxyphenyl)-1H-tetrazole]",ROS production,HeLa cells [4],induced the production of significant amounts of ROS
same,Bax expression,Bax,no effect
same,XIAP expression,XIAP,strongly reduced
same,cyclin B1 expression,cyclin B1,marked increase in cyclin B1 expression
same,body weight change of treated animals,[5],no significant weight changes
same,caspase-9 activation,caspase-9,induced activation of caspase-9
same,caspase-3 activation,caspase-3,activation of caspase-3
same,cells with depolarized mitochondria,HeLa cells [6],induced a time and concentration-dependent increase in the proportion of cells with depolarized mitochondria
same,annexin-V positive cells,HeLa cells [7],induced an accumulation of annexin-V positive cells
same,lowest concentration with a rise in G2/M cells,HeLa cells [8],30 nM
same,Bcl-2 expression,Bcl-2,only slightly affected
same,fold more potent than 5b in tubulin assembly,bovine brain tubulin,2 fold
"CCCCOc1ccc(-c2nnnn2-c2cc(OC)c(OC)c(OC)c2)cc1 [4o, 5-(4-Butoxyphenyl)-1-(3,4,5-trimethoxyphenyl)-1H-tetrazole]",antiproliferative activity,[9],inactive
"CCCCCOc1ccc(-c2nnnn2-c2cc(OC)c(OC)c(OC)c2)cc1 [4p, 1-(3,4,5-Trimethoxyphenyl)-5-(4-(pentyloxy)phenyl)-1H-tetrazole]",antiproliferative activity,[9],inactive
"CCOc1ccc(-n2nnnc2-c2cc(OC)c(OC)c(OC)c2)cc1 [5b, 5-(3,4,5-Trimethoxyphenyl)-1-(4-ethoxyphenyl)-1H-tetrazole]",ROS production,HeLa cells [4],induced the production of significant amounts of ROS
same,cells with depolarized mitochondria,HeLa cells [6],induced a time and concentration-dependent increase in the proportion of cells with depolarized mitochondria
same,annexin-V positive cells,HeLa cells [7],induced an accumulation of annexin-V positive cells
same,lowest concentration with a rise in G2/M cells,HeLa cells [8],30 nM
"COc1ccc(/C=C\c2cc(OC)c(OC)c(OC)c2)cc1O [compound 1, combretastatin A-4]",IC50,Jurkat cells,5 ± 0.6 nM
same,reduction in tumor growth vs vehicle,HT-29 xenograft,43.7%
COc1cccc2c1C(=O)c1c(O)c3c(c(O)c1C2=O)C[C@@](O)(C(=O)CO)C[C@@H]3O[C@H]1C[C@H](N)[C@H](O)[C@H](C)O1 [doxorubicin],IC50,LoVo cells,120 ± 30 nM
same,resistance ratio LoVoDoxo/LoVo,LoVo^Doxo cells; [11],109.6
same,IC50,"LoVo^Doxo cells; read-out: IC50 LoVoDoxo, doxorubicin resistant line",13200 ± 210 nM
CC(=O)O[C@H]1C(=O)[C@@]2(C)[C@H]([C@H](OC(=O)c3ccccc3)[C@]3(O)C[C@H](OC(=O)[C@H](O)[C@@H](NC(=O)c4ccccc4)c4ccccc4)C(C)=C1C3(C)C)[C@]1(OC(C)=O)CO[C@@H]1C[C@@H]2O [paclitaxel],resistance ratio A549-T12/A549,A549-T12 cells; [11],10.4
same,IC50,"A549-T12 cells; read-out: IC50 A549-T12, paclitaxel resistant line",75.2 ± 12.5 nM
same,IC50,A549 cells [10],7.2 ± 0.1 nM
CC[C@]1(O)C[C@@H]2CN(CCc3c([nH]c4ccccc34)[C@@](C(=O)OC)(c3cc4c(cc3OC)N(C)[C@H]3[C@@](O)(C(=O)OC)[C@H](OC(C)=O)[C@]5(CC)C=CCN6CC[C@]43[C@@H]65)C2)C1 [vinblastine],IC50,CEM cells,4.1 ± 0.2 nM
same,resistance ratio CEMVbl100/CEM,CEM^Vbl100 cells; [11],56.1
same,IC50,"CEM^Vbl100 cells; read-out: IC50 CEMVbl100, vinblastine resistant line",230 ± 32 nM
